Results published in ChEMBL document CHEMBL2086311, “UDP made a highly promising stable, potent, and selective P2Y6-receptor agonist upon introduction of a boranophosphate moiety” (Bioorg Med Chem, 2012).
Active and inactive are the calls of the source. No cut-off for these calls is given here.

Tests used:
P2Y purinoceptor 6 [1] = molecular target: T1, P2Y purinoceptor 6 (Homo sapiens, UniProt Q15077); experiment: Agonist activity at human P2Y6 receptor; assay type: functional
Procedure, shortened: (§1)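 Human P2Y6 receptor-GFP construct stably expressed in 1321N1 astrocytoma cells (no endogenous P2X/P2Y). Cells loaded with 2 µM fura-2/AM plus 0.02% pluronic acid in Na-HBS (pH 7.4), 30 min, 37 °C. Superfused at 37 °C with nucleotide, usually 10^-8 M to at least 10^-5 M. [Ca2+]i read as 340/380 nm excitation ratio, emission 510 nm. EC50 from concentration–response curves.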

P2Y purinoceptor 4 [2] = molecular target: T2, P2Y purinoceptor 4 (Homo sapiens, UniProt P51582); experiment: Agonist activity at human GFP-tagged P2Y4 receptor expressed in human 1321N1 cells assessed as intracellular calcium mobilization up to 100 uM by fura2/AM-based fluorescence spectrophotometry; assay type: functional, cell-based
Procedure, shortened: (§2)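 Human P2Y2, P2Y4 or P2Y6 receptors with GFP fusion, stably expressed in 1321N1 astrocytoma cells (no endogenous P2X/P2Y), selected with 0.5 mg/mL G418. Cells on coverslips at ~80% density were loaded with 2 µM fura 2/AM plus 0.02% pluronic acid in Na-HBS pH 7.4 for 30 min at 37 °C. Nucleotide was superfused at 37 °C, usually 10^-8 to ≥10^-5 M, sometimes to 10^-4 M. Read-out was 340/380 nm excitation ratio at 510 nm emission. Values are mean maximal amplitude ± SE.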

P2Y purinoceptor 6 [3] = molecular target: T1, P2Y purinoceptor 6; experiment: Agonist activity at human GFP-tagged P2Y6 receptor expressed in human 1321N1 cells assessed as intracellular calcium mobilization by fura2/AM-based fluorescence spectrophotometry; assay type: functional, cell-based; procedure, shortened: as §2
[4] = molecular target: P2Y purinoceptor 2 (Homo sapiens) (UniProt P41231); experiment: Agonist activity at human GFP-tagged P2Y2 receptor expressed in human 1321N1 cells assessed as intracellular calcium mobilization up to 100 uM by fura2/AM-based fluorescence spectrophotometry; assay type: functional, cell-based; procedure, shortened: as §2
[5] = Half life in KCl/HCl buffer by 31P-NMR analysis at pH 1.4; assay type: physicochemical
Procedure, shortened: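 Sodium salt dissolved in KCl/HCl buffer pH 1.4 containing D2O, held at 37 °C. 31P NMR spectra taken at 15 min, 1 h or 24 h intervals, about every 24 h in multi-day runs. Hydrolysis rate taken from change in integration of one starting-material phosphate signal over time, fit to a pseudo-first-order model.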

[6] = molecular target: T3, Ectonucleotide pyrophosphatase/phosphodiesterase family member 1 (Homo sapiens, UniProt P22413); experiment: Hydrolytic stability of the compound assessed as human NPP1-mediated hydrolysis measuring UMP formation after 2 hrs by HPLC analysis; assay type: ADME; parameters: scale not given: the % may be the effect or the level left
T3 sequence (P22413 whole entry): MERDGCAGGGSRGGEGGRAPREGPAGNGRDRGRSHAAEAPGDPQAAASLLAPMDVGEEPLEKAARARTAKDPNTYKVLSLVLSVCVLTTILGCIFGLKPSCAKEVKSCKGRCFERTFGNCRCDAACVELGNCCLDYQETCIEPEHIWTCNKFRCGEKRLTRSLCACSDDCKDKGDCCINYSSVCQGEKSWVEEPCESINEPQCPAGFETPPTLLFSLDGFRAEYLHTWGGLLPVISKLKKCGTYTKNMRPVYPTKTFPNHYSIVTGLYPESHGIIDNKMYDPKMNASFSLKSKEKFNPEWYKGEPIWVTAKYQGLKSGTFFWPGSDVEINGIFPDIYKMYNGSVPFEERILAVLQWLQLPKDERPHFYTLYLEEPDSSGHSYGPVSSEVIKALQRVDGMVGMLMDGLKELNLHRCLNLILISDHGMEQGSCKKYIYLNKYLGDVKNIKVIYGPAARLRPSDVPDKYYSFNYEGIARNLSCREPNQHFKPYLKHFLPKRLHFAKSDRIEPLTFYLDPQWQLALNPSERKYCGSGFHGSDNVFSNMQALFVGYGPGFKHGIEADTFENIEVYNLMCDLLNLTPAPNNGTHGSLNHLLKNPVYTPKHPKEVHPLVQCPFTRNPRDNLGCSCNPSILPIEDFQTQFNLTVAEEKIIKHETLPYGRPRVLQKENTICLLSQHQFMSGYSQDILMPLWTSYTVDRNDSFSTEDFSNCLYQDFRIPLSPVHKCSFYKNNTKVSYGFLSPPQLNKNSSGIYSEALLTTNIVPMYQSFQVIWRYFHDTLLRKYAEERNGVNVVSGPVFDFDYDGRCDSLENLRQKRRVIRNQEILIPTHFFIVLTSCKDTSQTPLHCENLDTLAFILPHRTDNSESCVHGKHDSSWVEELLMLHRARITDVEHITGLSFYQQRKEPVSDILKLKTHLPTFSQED
Procedure, shortened: (§3)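 Human NPP1 (56.15 µg) or NPP3 (57.78 µg) extract was pre-incubated 3 min at 37 °C in 1 mM CaCl2, 200 mM NaCl, 10 mM KCl, 100 mM Tris pH 8.5. Reaction was started with 4 mM compound stock and stopped after 2 h (NPP1) or 3 h (NPP3) in ice-cold 1 M perchloric acid, then neutralized with KOH. HPLC measured the nucleoside monophosphate peak area minus a no-enzyme acid control. Mean ± S.D. of two experiments.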

Serum [7] = experiment: Drug metabolism in human serum assessed as nucleoside 5'-monophosphate formation incubated up to 24 hrs by HPLC analysis; assay type: ADME, cell-free
Procedure, shortened: (§4)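 Samples held 0.1 mg compound with human blood serum (180 µL) and RPMI-1640 (540 µL) at 37 °C for 0–24 h. At each time point they were heated to 80 °C for 30 min, treated with CM Sephadex, centrifuged and chloroform-extracted. Analysis was reverse-phase HPLC on peak integrals. Degradation was taken relative to a no-serum control carried through the same workup, and half-lives came from the time course.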

Serum [8] = experiment: Drug metabolism in human serum assessed as nucleoside formation incubated up to 24 hrs by HPLC analysis; assay type: ADME, cell-free; procedure, shortened: as §4
[9] = Half life in human serum by HPLC analysis; assay type: ADME, cell-free
Procedure, shortened: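 Compound (0.1 mg) incubated with human blood serum and RPMI-1640 medium at 37 °C for 0–24 h. Samples taken at 0.5–12 h intervals, heated to 80 °C for 30 min, treated with CM Sephadex and extracted with chloroform. Analysed by reverse-phase HPLC. Degradation from peak integration, corrected against a serum-free control given the same workup.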

[10] = Agonist activity at P2Y6 receptor in New Zealand White rabbit osteoclasts assessed as intracellular calcium mobilization by fura2-based microfluorimetric technique; assay type: functional, cell-based; conditions: Oryctolagus cuniculus
P2Y purinoceptor 6 [11] = molecular target: T1, P2Y purinoceptor 6; experiment: Ratio of UDP EC50 to compound EC50 for human GFP-tagged P2Y6 receptor; procedure, shortened: as §1
[12] = molecular target: T4, NPP3 (ectonucleotide pyrophosphatase/phosphodiesterase family member 3) (Homo sapiens, UniProt O14638); experiment: Hydrolytic stability of the compound assessed as human NPP3-mediated hydrolysis after 3 hrs by HPLC analysis; assay type: ADME; conditions: human NPP3 enzyme, read-out: Activity; procedure, shortened: as §3
T4 sequence (O14638 whole entry): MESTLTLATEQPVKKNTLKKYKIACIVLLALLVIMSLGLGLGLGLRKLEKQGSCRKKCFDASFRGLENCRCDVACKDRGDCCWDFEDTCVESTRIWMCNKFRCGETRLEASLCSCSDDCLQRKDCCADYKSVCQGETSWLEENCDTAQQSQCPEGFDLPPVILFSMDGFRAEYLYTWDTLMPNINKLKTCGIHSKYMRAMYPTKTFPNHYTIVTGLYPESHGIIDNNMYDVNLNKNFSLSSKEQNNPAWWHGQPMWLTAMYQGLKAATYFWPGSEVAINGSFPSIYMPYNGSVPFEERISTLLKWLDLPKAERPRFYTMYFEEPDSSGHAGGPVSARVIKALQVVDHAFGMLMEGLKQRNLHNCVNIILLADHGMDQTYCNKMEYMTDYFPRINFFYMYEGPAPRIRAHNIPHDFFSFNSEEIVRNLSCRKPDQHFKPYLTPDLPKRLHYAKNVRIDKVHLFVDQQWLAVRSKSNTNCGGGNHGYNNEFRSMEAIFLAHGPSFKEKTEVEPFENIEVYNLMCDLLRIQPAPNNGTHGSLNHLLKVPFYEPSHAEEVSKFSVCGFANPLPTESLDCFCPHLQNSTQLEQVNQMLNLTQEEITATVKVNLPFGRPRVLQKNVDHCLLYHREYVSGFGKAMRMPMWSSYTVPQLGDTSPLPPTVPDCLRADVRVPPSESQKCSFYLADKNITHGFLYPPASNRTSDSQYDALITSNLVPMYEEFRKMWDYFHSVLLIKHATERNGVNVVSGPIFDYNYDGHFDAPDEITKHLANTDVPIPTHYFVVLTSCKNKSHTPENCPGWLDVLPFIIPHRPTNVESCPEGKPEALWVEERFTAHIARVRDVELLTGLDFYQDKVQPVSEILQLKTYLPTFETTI

[13] = molecular target: T3, Ectonucleotide pyrophosphatase/phosphodiesterase family member 1; experiment: Hydrolytic stability of the compound assessed as human NPP1-mediated hydrolysis measuring 5-OMe-UMP formation after 2 hrs by HPLC analysis; assay type: ADME; parameters: scale not given: the % may be the effect or the level left; procedure, shortened: as §3
P2Y purinoceptor 4 [14] = molecular target: T2, P2Y purinoceptor 4; experiment: Agonist activity at human GFP-tagged P2Y4 receptor expressed in human 1321N1 cells assessed as intracellular calcium mobilization by fura2/AM-based fluorescence spectrophotometry; assay type: functional, cell-based; procedure, shortened: as §2

T1 sequence (Q15077 whole entry, the tested form may be a part): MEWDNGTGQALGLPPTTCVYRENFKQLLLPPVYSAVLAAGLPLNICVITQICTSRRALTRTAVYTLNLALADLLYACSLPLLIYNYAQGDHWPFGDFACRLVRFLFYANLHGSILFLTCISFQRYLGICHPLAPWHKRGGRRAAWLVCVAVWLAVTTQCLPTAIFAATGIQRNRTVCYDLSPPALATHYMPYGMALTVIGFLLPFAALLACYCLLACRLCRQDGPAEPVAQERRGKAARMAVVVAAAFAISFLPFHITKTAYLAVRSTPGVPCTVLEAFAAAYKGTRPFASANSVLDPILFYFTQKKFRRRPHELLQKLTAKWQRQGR
T2 sequence (P51582 whole entry, the tested form may be a part): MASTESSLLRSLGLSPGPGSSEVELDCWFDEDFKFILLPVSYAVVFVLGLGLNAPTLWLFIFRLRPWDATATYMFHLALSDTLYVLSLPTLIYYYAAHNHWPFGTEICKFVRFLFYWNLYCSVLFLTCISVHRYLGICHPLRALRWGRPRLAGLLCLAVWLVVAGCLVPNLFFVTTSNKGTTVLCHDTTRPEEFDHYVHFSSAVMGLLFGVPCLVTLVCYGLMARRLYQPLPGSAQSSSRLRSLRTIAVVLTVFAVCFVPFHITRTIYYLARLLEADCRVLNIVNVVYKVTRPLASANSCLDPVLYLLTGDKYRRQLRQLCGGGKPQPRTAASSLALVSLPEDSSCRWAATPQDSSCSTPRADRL
P2Y purinoceptor 2 (Homo sapiens), sequence (P41231 whole entry): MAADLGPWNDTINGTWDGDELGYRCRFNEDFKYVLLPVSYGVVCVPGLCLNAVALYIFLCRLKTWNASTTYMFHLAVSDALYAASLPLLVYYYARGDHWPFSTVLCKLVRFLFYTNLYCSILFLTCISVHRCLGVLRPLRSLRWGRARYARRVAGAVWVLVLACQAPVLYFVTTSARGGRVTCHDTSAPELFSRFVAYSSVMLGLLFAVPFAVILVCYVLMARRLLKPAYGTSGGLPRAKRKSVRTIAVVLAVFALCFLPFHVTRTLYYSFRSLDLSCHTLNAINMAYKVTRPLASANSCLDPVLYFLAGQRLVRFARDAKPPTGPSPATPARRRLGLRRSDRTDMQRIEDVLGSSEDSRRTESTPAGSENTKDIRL

Structure (SMILES) | Activity (P2Y purinoceptor 4 [2]) | EC50 (P2Y purinoceptor 6 [3]) [nM] | Activity [4] | also measured
O=c1ccn([C@@H]2O[C@H](COP(=O)(O)OP(=O)(O)S)[C@@H](O)[C@H]2O)c(=O)[nH]1 (some centres undefined) | – | – | – | EC50 (P2Y purinoceptor 6 [1]): 28 nM
BP(=O)(OP(=O)(O)OC[C@H]1O[C@@H](n2cc(OC)c(=O)[nH]c2=O)[C@H](O)[C@@H]1O)OP(=O)(O)OC[C@H]1O[C@@H](n2cc(OC)c(=O)[nH]c2=O)[C@H](O)[C@@H]1O | inactive | 200 | inactive | –
O=c1ccn([C@@H]2O[C@H](COP(=O)(O)OP(=O)(O)O)[C@@H](O)[C@H]2O)c(=O)[nH]1 [URIDINE_DIPHOSPHATE] | – | 150 | – | EC50 (P2Y purinoceptor 6 [1]): 47 nM; half-life [5]: 288 h; Activity [6]: 50%; Drug metabolism (Serum [7]): Active; Drug metabolism (Serum [8]): Active; half-life [9]: 2.4 h; EC50 [10]: 500 nM
O=c1ccn([C@@H]2O[C@H](COP(=O)(O)OP(=O)(O)OP(=O)(O)OC[C@H]3O[C@@H](n4ccc(=O)[nH]c4=O)[C@@H]4OC(Cc5ccccc5)O[C@@H]43)[C@@H](O)[C@H]2O)c(=O)[nH]1 (some centres undefined) | – | – | – | EC50 [10]: 140 nM
B[P@](=O)(OC[C@H]1O[C@@H](n2cc(OC)c(=O)[nH]c2=O)[C@H](O)[C@@H]1O)OP(=O)(O)OP(=O)(O)O | inactive | – | inactive | –
B[P@@](=O)(OC[C@H]1O[C@@H](n2cc(OC)c(=O)[nH]c2=O)[C@H](O)[C@@H]1O)OP(=O)(O)OP(=O)(O)OC[C@H]1O[C@@H](n2cc(OC)c(=O)[nH]c2=O)[C@H](O)[C@@H]1O | inactive | 60 | inactive | Ratio EC50 (P2Y purinoceptor 6 [11]): 2.5
COc1cn([C@@H]2O[C@H](COP(=O)(O)OP(=O)(O)O)[C@@H](O)[C@H]2O)c(=O)[nH]c1=O | – | – | – | metabolised at 3 h [12]: 36%; Drug metabolism (Serum [7]): Active; Drug metabolism (Serum [8]): Active; half-life [9]: 11.9 h; Activity [13]: 49%
B[P@@](=O)(OC[C@H]1O[C@@H](n2cc(OC)c(=O)[nH]c2=O)[C@H](O)[C@@H]1O)OP(=O)(O)O | inactive | – | inactive | Ratio EC50 (P2Y purinoceptor 6 [11]): 19
B[P@](=O)(OC[C@H]1O[C@@H](n2cc(OC)c(=O)[nH]c2=O)[C@H](O)[C@@H]1O)OP(=O)(O)O | inactive | 4300 | inactive | –
BP(=O)(OC[C@H]1O[C@@H](n2cc(OC)c(=O)[nH]c2=O)[C@H](O)[C@@H]1O)OP(=O)(O)O (some centres undefined) | – | – | – | half-life [5]: 16.9 h
B[P@@](=O)(OC[C@H]1O[C@@H](n2cc(OC)c(=O)[nH]c2=O)[C@H](O)[C@@H]1O)OP(=O)(O)OP(=O)(O)O | inactive | 11200 | inactive | –
B[P@@](=O)(OC[C@H]1O[C@@H](n2ccc(=O)[nH]c2=O)[C@H](O)[C@@H]1O)OP(=O)(O)O | – | – | – | half-life [5]: 16.8 h; half-life [9]: 17 h
B[P@](=O)(OC[C@H]1O[C@@H](n2cc(OC)c(=O)[nH]c2=O)[C@H](O)[C@@H]1O)O[P@@](=O)(O)OP(=O)(O)O | – | 20100 | – | –
COc1cn([C@@H]2O[C@H](COP(=O)(O)OP(=O)(O)OP(=O)(O)OC[C@H]3O[C@@H](n4cc(OC)c(=O)[nH]c4=O)[C@H](O)[C@@H]3O)[C@@H](O)[C@H]2O)c(=O)[nH]c1=O | inactive | > 10000 | inactive | –
O=c1ccn([C@@H]2O[C@H](COP(=O)(O)OP(=O)(O)OP(=O)(O)O)[C@@H](O)[C@H]2O)c(=O)[nH]1 [URIDINE TRIPHOSPHATE] | – | – | – | EC50 (P2Y purinoceptor 4 [14]): 900 nM
B[P@](=O)(OC[C@H]1O[C@@H](n2cc(OC)c(=O)[nH]c2=O)[C@H](O)[C@@H]1O)OP(=O)(O)OP(=O)(O)OC[C@H]1O[C@@H](n2cc(OC)c(=O)[nH]c2=O)[C@H](O)[C@@H]1O | inactive | 2200 | inactive | –
